Reference: PMC7851350 (Neoplasia (New York, N.Y.), 2021)

Legend:
murine PD-L1 protein = murine PD-L1 protein (Mus musculus, UniProt Q9EP73); test: SPR binding affinity to murine PD-L1
Outline: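 SPR running buffer was 1.05× PBS (pH 7.4) with 5% DMSO, at 25°C and 30 µL/min. DMSO solvent correction used 8 standards (4.5–5.8%). Test compound (10 mM DMSO stock) was diluted to 100–3.125 µM plus a 0 µM blank. Each cycle had 90 s injection, 120 s dissociation and 30 s buffer carryover check. Kd came from a global steady-state fit.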

[1] = test system: tumor-infiltrating lymphocytes (TILs); test: Flow cytometry of tumor-infiltrating lymphocytes from B16F10-hPD-L1 tumors; type: in vivo, mice; conditions: 15 mg/kg
Outline: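 Tumours from B16F10-hPD-L1 mice treated with 15 mg/kg test compound or vehicle were minced and digested for 45 min at 37°C in collagenase IV (200 U/mL) plus DNase I (40 U/mL). They were then treated with EDTA for 5 min at 37°C and strained at 70 µm. Cells were stained for CD3, CD4, CD8, perforin and granzyme B and analysed by flow cytometry; mean ± SEM, unpaired t test.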

[2] = test system: CD4+ T cells cultured alone; test: T cell response assay, prestimulated T cells cultured alone; type: cell-based, human; conditions: T-lymphocytes cultured alone, 48 h
Outline: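 Prestimulated human CD4⁺ T cells (IL-2 100 IU/mL, CD3/CD28 beads 1:1, ~7 d expansion) were cultured alone (2 × 10⁴) with or without test compound for 48 h at 37°C, 5% CO₂. Supernatant IFN-γ and TNF-α were measured by ELISA.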

[3] = test system: spleen T lymphocyte markers; test: Immunohistochemistry of spleen from treated tumor-bearing mice; type: in vivo; conditions: IHC, 15 mg/kg, vs vehicle
Outline: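 Spleens came from tumour-bearing mice treated with 15 mg/kg test compound or vehicle. Sections (4 µm) of 4% PFA-fixed, paraffin-embedded tissue were stained overnight at 4°C with anti-CD4, CD8 and FoxP3. HRP secondary was applied for 30 min, then DAB. Positive particles were counted per field (n = 5); mean ± SEM, unpaired t test.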

B16F10-hPD-L1 tumor = test: Antitumor efficacy in B16F10-hPD-L1 tumor-bearing C57BL/6 mice; type: in vivo
[4] = test system: CD4+ T cells cocultured with PD-L1-negative HEK293T cells; type: cell-based, human; conditions: coculture with PD-L1-negative HEK293T cells, 48 h
Outline: (§1)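 Human CD4⁺ T blasts were expanded ~7 d with IL-2 (100 IU/mL) and CD3/CD28 beads (1:1), then frozen. Target cells (NCI-H1975, HEK293T-hPD-L1 or PD-L1-negative HEK293T; 10,000/well) adhered for 24 h. T cells (2 × 10⁴; E:T 2:1) were added with or without test compound or atezolizumab in complete RPMI-1640 for 48 h at 37°C, 5% CO₂. Supernatant IFN-γ and TNF-α were measured by ELISA.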

Jurkat cells = test: Cell toxicity on Jurkat cells during flow cytometric experiments; type: cell-based; conditions: concentration up to 50 μM
[5] = Stability assay in human blood plasma; type: in vitro ADME
Outline: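 Test compound at 2 µM was incubated in human plasma at 37°C. Duplicate samples were taken at 0, 10, 30, 60 and 120 min. Reactions were stopped with 50% ACN/MeOH containing tolbutamide and labetalol (200 ng/mL each).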

[6] = type: in vivo, mice
Outline: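 Female C57BL/6 mice bearing subcutaneous B16F10-hPD-L1 tumours were randomised and dosed daily for 1 wk with vehicle, 15 mg/kg or 50 mg/kg test compound. On day 7 after the first dose, serum GOT, GPT, ALP and ALB were measured on an automatic dry-type biochemical analyser. Deaths and toxic effects were recorded during the study.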

splenic lymphocytes = type: in vivo, mice; conditions: 15 mg/kg, vs vehicle
Outline: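 B16F10-hPD-L1 (5 × 10⁶ s.c.) mice received 15 mg/kg test compound i.p. every 2 d or vehicle. Spleens were taken at day 24, meshed through 70 µm, ACK-lysed, and 1 × 10⁶ cells were stained for CD3, CD4, CD8 and perforin. For intracellular cytokines, 2 × 10⁶ cells were stimulated with activation cocktail (1:500) plus brefeldin A (1:1000) for 3–4 h at 37°C, then stained for CD3, CD4, IFN-γ and TNF-α. Data are mean ± SEM; unpaired t test.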

[7] = test system: CD4+ T cells cocultured with NCI-H1975 cells; test: T cell response assay, CD4+ T cells cocultured with NCI-H1975 cells; type: cell-based, human; conditions: 48 h coculture, ELISA
Outline: as §1

[8] = test system: B16F10-hPD-L1 tumor tissue; test: Immunohistochemistry of B16F10-hPD-L1 tumor tissue; type: in vivo, mice; conditions: IHC, 15 mg/kg, vs vehicle
Outline: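 Tumours came from B16F10-hPD-L1-bearing C57BL/6 mice given 15 mg/kg test compound or vehicle. Sections (4 µm) of 4% PFA-fixed, paraffin-embedded tissue were incubated with anti-FoxP3, anti-CD4 and anti-CD8 overnight at 4°C. HRP secondary was applied for 30 min, followed by DAB. Positive particles were counted per field.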

[9] = test system: B16F10-hPD-L1 tumor tissue; test: RNA-seq of B16F10-hPD-L1 tumor tissue; type: in vivo, mice; conditions: 15 mg/kg vs vehicle
[10] = test system: CD4+ T cells cocultured with hPD-L1 overexpressed HEK293T cells; test: T cell response assay, CD4+ T cells cocultured with HEK293T-hPD-L1 cells; type: cell-based, human; conditions: 48 h coculture
Outline: as §1

MC38 tumor = test: Antitumor efficacy in MC38 colon tumor-bearing mice; type: in vivo, C57BL/6 mice
Outline: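 Mice were female C57BL/6, 5–6 wk old. MC38 cells (3 × 10⁶) were injected s.c. into the right abdomen; mice were randomised at 50–70 mm³. Test compound (10 or 15 mg/kg) was given i.p. every 2 d in saline with 8% ethanol and 8% glycerin. Atezolizumab (10 mg/kg) was given i.v. every 3 d. Calipers were read every 2 d; volume = 1/2 × L × W². Mice were sacrificed after 7 doses. Body weight was followed; growth inhibition was computed against vehicle and predose volumes.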

PD-L1 = conditions: cited from earlier work
post-treatment tumors = conditions: responders; cited from earlier work
[11] = flow cytometry and IHC, vs vehicle
[12] = 15 and 50 mg/kg daily, day 7, vs control

Sequence of murine PD-L1 protein (Q9EP73 19-290): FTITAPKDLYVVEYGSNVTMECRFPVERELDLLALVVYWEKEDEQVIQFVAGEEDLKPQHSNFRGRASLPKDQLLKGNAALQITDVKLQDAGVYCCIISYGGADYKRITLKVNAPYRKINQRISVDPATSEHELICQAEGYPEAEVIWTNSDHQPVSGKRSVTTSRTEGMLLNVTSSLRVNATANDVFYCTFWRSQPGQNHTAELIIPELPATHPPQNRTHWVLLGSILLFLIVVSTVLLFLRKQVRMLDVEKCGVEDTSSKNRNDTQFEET

NC(=O)c1ccccc1NC(=O)c1ccc(-c2ccccc2)cc1 [APBC, N-[2-(aminocarbonyl)phenyl][1,1′-biphenyl]-4-carboxamide]
Kd (murine PD-L1 protein): > 100 µM | GzmB expression in CD3+ T cells of tumors ([1]; TILs, vs controls): markedly elevated | perforin expression in CD3+ T cells of tumors ([1]; TILs, vs controls): markedly elevated | CD4+ T-cell population in tumors [1, 11]: significantly increased | CD8+ T-cell population in tumors [1, 11]: significantly increased | IFN-γ and TNF-α production [2]: did not significantly affect | density of CD4+ T lymphocytes in the spleen [3]: considerably higher density | density of CD8+ T lymphocytes in the spleen [3]: considerably higher density | expression of FoxP3 in the spleen [3]: no significant changes | tumor growth inhibition (B16F10-hPD-L1 tumor; 10 mg/kg intraperitoneal every 2 d, 8 treatments): 62.1% | treated animals almost tumor free (B16F10-hPD-L1 tumor; 15 mg/kg intraperitoneal every 2 d): 4 of 10 | tumor growth inhibition (B16F10-hPD-L1 tumor; 15 mg/kg intraperitoneal every 2 d, 8 treatments): 82.2% | spleen (splenomegaly / spleen weight) (B16F10-hPD-L1 tumor; day 24 after tumor inoculation, vs vehicle group with splenomegaly): normal spleens | IFN-γ and TNF-α production [4]: did not significantly affect | cell toxicity (Jurkat cells): not observed | blood plasma stability [5]: relatively good | drug-related deaths ([6]; 1-wk, daily up to 50 mg/kg): no drug-related deaths | drug-related toxic effects ([6]; 1-wk, daily up to 50 mg/kg): no drug-related toxic effects observed | tolerability ([6]; 1-wk, daily up to 50 mg/kg): well tolerated | serum level of ALB [6, 12]: no significant changes | serum level of ALP [6, 12]: no significant changes | serum level of GOT ([6]; daily, up to 50 mg/kg, day 7): tendency to considerable decrease | serum level of GPT ([6]; daily, up to 50 mg/kg, day 7): tendency to considerable decrease | toxicity in murine models ([6]; up to 50 mg/kg): no observable toxicity | percentage of CD3+ CD4+ T lymphocytes in the spleen (splenic lymphocytes; P < 0.001): significantly increased | percentage of CD3+ CD8+ T lymphocytes in the spleen (splenic lymphocytes; P < 0.001): significantly increased | percentage of CD3+ T lymphocytes in the spleen (splenic lymphocytes; P < 0.001): significantly increased | percentage of IFN-γ producing CD4+ T cells (splenic lymphocytes; spleen): extremely significant increase | percentage of TNF-α producing CD4+ T cells (splenic lymphocytes; spleen): extremely significant increase | perforin production from CD3+ cells (splenic lymphocytes; spleen, P< 0.01): significantly increased | IFN-γ level [7]: dose dependent increase | TNF-α level [7]: dose dependent increase | FoxP3 expression levels within tumors [8]: did not significantly change | infiltration of CD8+ T cells in the tumor ([9]; CIBERSORTx, P< 0.05): significant higher infiltration | immune pathways (antigen processing and presentation, T-cell receptor signaling, TNF signaling, Th1 and Th2 cell differentiation) ([9]; GSEA): markedly upregulated | pathways related to Glycolysis or MAPK signaling pathway ([9]; GSEA): markedly downregulated | TNF-α level increase ([10]; 10 µM): 41.8% | TNF-α production increase ([10]; 50 μM): 86.6% | growth of colon tumors (MC38 tumor; 10 mg/kg, after 7 times of treatment): inhibited significantly | effect on body weight (MC38 tumor; during the treatment period): no significant effect

C[C@@H](O)[C@H](NC(=O)N[C@@H](CC(N)=O)c1nc([C@@H](N)CO)no1)C(=O)O [CA-170]
direct binding to PD-L1 (PD-L1): no direct binding

Atezolizumab: anti-PD-L1 antibody, positive control [reference compound]
cytokines production such as IFN-γ and TNF-α (post-treatment tumors): increased | tumor growth inhibition (B16F10-hPD-L1 tumor; 10 mg/kg tail vein injection every 3 d): 66.1%
